# Tests used:
# AoiQ-FDH [1] = experiment: flavin reductase activity, NADH consumption; assay type: biochemical, Aspergillus oryzae; conditions: no flavin reductase added; copurified FAD
# How it was run: (§1)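 Enzyme is the FDH domain of AoiQ, expressed as a standalone protein apart from its methyltransferase domain. Flavin reductase activity was followed by consumption of NADH or NADPH, with no exogenous flavin reductase added. Steady-state KM, kcat and kcat/KM were reported for each nicotinamide cofactor.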
# AoiQ-FDH [2] = experiment: flavin reductase activity, NADPH consumption; assay type: biochemical, Aspergillus oryzae; conditions: no flavin reductase added; copurified FAD
# How it was run: as §1
Km (AoiQ-FDH [1]),Km (AoiQ-FDH [2]),SMILES
43.5 ± 3.6 µM,–,NC(=O)C1=CN([C@@H]2O[C@H](COP(=O)(O)OP(=O)(O)OC[C@H]3O[C@@H](n4cnc5c(N)ncnc54)[C@H](O)[C@@H]3O)[C@@H](O)[C@H]2O)C=CC1 [NADH]
–,30.5 ± 6 µM,NC(=O)C1=CN([C@@H]2O[C@H](COP(=O)(O)OP(=O)(O)OC[C@H]3O[C@@H](n4cnc5c(N)ncnc54)[C@H](OP(=O)(O)O)[C@@H]3O)[C@@H](O)[C@H]2O)C=CC1 [NADPH]

# Source: PMC8434754 (Journal of the American Chemical Society, 2021)
